These results are taken from ChEMBL document CHEMBL1833842, “1,3-Dihydro-2H-indol-2-ones derivatives: design, synthesis, in vitro antibacterial, antifungal and antitubercular study” (2011).

Assay [1] relates to Mycobacterium tuberculosis. Kind of assay: Antituberculosis activity against 5 x 10^4 inoculum per tube Mycobacterium tuberculosis H37Rv after 24 hrs by Lowenstein-Jensen method. The class given is functional. Summed up: (§1)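 Conventional Lowenstein-Jensen method. Compound dilutions were made from a DMSO stock and added to liquid L-J medium, which was sterilized by inspissation. Tubes were incubated 24 h at 37 °C, then streaked with H37Rv (5 × 10⁴ bacilli per tube) harvested into 0.85% saline. Growth was checked at 12, 22 and 28 days at 37 °C against medium-only controls. MIC was the concentration giving no colonies or <20 colonies.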

The next assay has as its system Aspergillus clavatus. Kind of assay: Antifungal activity against 10^8 CFU/mL Aspergillus clavatus MTCC 1323 by broth microdilution method. The class given is functional. Put shortly:
(§2)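 Fungal MTCC cultures came from IMTECH Chandigarh. Mueller-Hinton broth served as growth and dilution medium, with DMSO as diluent. Inoculum was set to 10⁸ CFU/mL by turbidity. Serial dilutions from a 2000 stock gave a primary screen at 500, 250 and 125, followed by a secondary dilution series for actives. MIC was the lowest concentration inhibiting growth.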
A general note: In broth dilution the organism is exposed to a series of concentrations in liquid medium.

In the next assay the test system is Aspergillus niger. Kind of assay: Antifungal activity against 10^8 CFU/mL Aspergillus niger MTCC 282 by broth microdilution method. The class given is functional. Put shortly: as §2
The next assay relates to Candida albicans. Description: Antifungal activity against 10^8 CFU/mL Candida albicans MTCC 227 by broth microdilution method. The class given is functional. Put shortly: as §2
In another assay the test system is Bacillus subtilis. Description: Antibacterial activity against 10^8 CFU/mL Bacillus subtilis MTCC 441 by broth microdilution method. The class given is functional. Summed up: (§3)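 MTCC bacterial strains from IMTECH Chandigarh were grown in Mueller-Hinton broth, which was also used to dilute the compounds. Inoculum was turbidity-adjusted to 10⁸ CFU/mL, and DMSO served as diluent. Compounds from a 2000 stock were screened first at 500, 250 and 125; actives were retested in a second dilution series. Tubes were incubated overnight at 37 °C, and MIC was the lowest concentration with no visible growth. Clear tubes were subcultured overnight at 37 °C to tell bacteriostatic from bactericidal.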

For a further assay, the system named is Streptococcus pyogenes. Kind of assay: Antibacterial activity against 10^8 CFU/mL Streptococcus pyogenes MTCC 442 by broth microdilution method. The class given is functional. Summed up: as §3
A further assay concerns Staphylococcus aureus. Kind of assay: Antibacterial activity against 10^8 CFU/mL Staphylococcus aureus MTCC 96 by broth microdilution method. The class given is functional. Summed up:
as §3

A further assay concerns Salmonella typhi. Description: Antibacterial activity against 10^8 CFU/mL Salmonella typhi MTCC 98 by broth microdilution method. The class given is functional, Salmonella enterica subsp. enterica serovar Typhi. Put shortly: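 Broth microdilution in Mueller-Hinton broth with MTCC strains, inoculum adjusted by turbidity to 10⁸ CFU/mL. Compounds were diluted from DMSO. Primary screen used 500, 250 and 125 concentrations, and actives were serially diluted further. Tubes were incubated overnight at 37 °C. MIC was the lowest concentration with no visible growth. Clear tubes were subcultured overnight at 37 °C to judge bacteriostatic versus bactericidal.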

The subject of another assay is Klebsiella pneumoniae. Kind of assay: Antibacterial activity against 10^8 CFU/mL Klebsiella pneumoniae MTCC 109 by broth microdilution method. The class given is functional. Put shortly:
as §3

Another assay deals with Escherichia coli. Description: Antibacterial activity against 10^8 CFU/mL Escherichia coli MTCC 443 by broth microdilution method. The class given is functional. Put shortly:
as §3

Another assay has as its system Pseudomonas aeruginosa. Description: Antibacterial activity against 10^8 CFU/mL Pseudomonas aeruginosa MTCC 1688 by broth microdilution method. The class given is functional. Summed up: as §3
Assay [2] deals with Mycobacterium tuberculosis. Description: Antituberculosis activity against 5 x 10^4 bacilli per tube Mycobacterium tuberculosis H37Rv assessed as growth inhibition at 1000 ug/mL incubated for 24 hrs measured after 28 days. The class given is functional. As to conditions: read-out: GI. Summed up: as §1
Assay [3] has as its system Mycobacterium tuberculosis. Description: Antituberculosis activity against 5 x 10^4 bacilli per tube Mycobacterium tuberculosis H37Rv assessed as growth inhibition at 62.5 ug/mL incubated for 24 hrs measured after 28 days. The note with it: read-out: GI. The class given is functional. Put shortly: as §1

≈ marks a conversion by molar mass, not a printed value. A value given as a limit tells only on which side of the number the result lay.

Regarding `CC1=C(c2nnc(/N=C3\C(=O)Nc4ccccc43)s2)C(c2ccccc2)NC(=O)N1` (configuration not stated), the MIC in assay [1] came to 1000 µg/mL (≈ 2400 µM); against Aspergillus clavatus it was 250 µg/mL (≈ 600 µM); in the assay with Aspergillus niger it was 250 µg/mL (≈ 600 µM); in the assay on Candida albicans it was 250 µg/mL (≈ 600 µM). Also, the MIC99 against Bacillus subtilis is 500 µg/mL (≈ 1200 µM); with Streptococcus pyogenes, 500 µg/mL (≈ 1200 µM); against Staphylococcus aureus it was 500 µg/mL (≈ 1200 µM); in the assay with Salmonella typhi (Salmonella enterica) it was 250 µg/mL (≈ 600 µM); against Klebsiella pneumoniae, 250 µg/mL (≈ 600 µM); against Escherichia coli, 500 µg/mL (≈ 1200 µM). Further, the MIC99 against Pseudomonas aeruginosa was found to be 250 µg/mL (≈ 600 µM). Moreover, the inhibition of growth at 1000 µg/mL in assay [2] worked out at 98%.
For `CC1(C)S[C@@H]2[C@H](NC(=O)[C@H](N)c3ccccc3)C(=O)N2[C@H]1C(=O)O` [AMPICILLIN], the MIC99 against Bacillus subtilis came to 100 µg/mL (≈ 286 µM); with Streptococcus pyogenes, 100 µg/mL (≈ 286 µM); in the assay on Staphylococcus aureus it was 250 µg/mL (≈ 715 µM); with Salmonella typhi (Salmonella enterica), 100 µg/mL (≈ 286 µM); against Klebsiella pneumoniae, 100 µg/mL (≈ 286 µM); against Escherichia coli it was 100 µg/mL (≈ 286 µM). The same molecule yielded an MIC99 against Pseudomonas aeruginosa of 100 µg/mL (≈ 286 µM).
For GENTAMICIN, the MIC99 against Bacillus subtilis was determined as 0.5 µg/mL; in the assay with Streptococcus pyogenes, 0.5 µg/mL; against Staphylococcus aureus, 0.25 µg/mL; with Salmonella typhi (Salmonella enterica subsp. enterica serovar Typhi) it was 1 µg/mL; against Klebsiella pneumoniae, 0.05 µg/mL; against Escherichia coli, 0.05 µg/mL. Besides, in the assay on Pseudomonas aeruginosa, the MIC99 came to 1 µg/mL.
Regarding `CC1=C(c2nnc(/N=C3\C(=O)Nc4ccc(Cl)cc43)s2)C(c2ccccc2)NC(=S)N1` (configuration not stated), the MIC in [1] turned out to be 62.5 µg/mL (≈ 134 µM); against Aspergillus clavatus, 500 µg/mL (≈ 1070 µM); with Aspergillus niger, 500 µg/mL (≈ 1070 µM); in the assay with Candida albicans, 500 µg/mL (≈ 1070 µM). Also, the MIC99 was 100 µg/mL (≈ 214 µM) with Bacillus subtilis; 200 µg/mL (≈ 428 µM) against Streptococcus pyogenes; 200 µg/mL (≈ 428 µM) in the assay with Staphylococcus aureus; 200 µg/mL (≈ 428 µM) against Salmonella typhi (Salmonella enterica); 200 µg/mL (≈ 428 µM) against Klebsiella pneumoniae; 200 µg/mL (≈ 428 µM) against Escherichia coli. The molecule also yielded an MIC99 in the assay with Pseudomonas aeruginosa of 100 µg/mL (≈ 214 µM). Moreover, the inhibition of growth at 62.5 µg/mL in [3] is 99%.
For `COC1=CC(=O)C[C@@H](C)[C@]12Oc1c(Cl)c(OC)cc(OC)c1C2=O` [GRISEOFULVIN], the values for the MIC in the assay with Aspergillus clavatus, in the assay on Aspergillus niger and in the assay on Candida albicans were 100 µg/mL (≈ 283 µM), 100 µg/mL (≈ 283 µM) and 500 µg/mL (≈ 1420 µM), respectively.
Regarding `O=C(O)c1cn(C2CC2)c2cc(N3CCNCC3)c(F)cc2c1=O` [CIPROFLOXACIN], the MIC99 against Bacillus subtilis is 50 µg/mL (≈ 151 µM); in the assay with Streptococcus pyogenes it was 50 µg/mL (≈ 151 µM); against Staphylococcus aureus it was 50 µg/mL (≈ 151 µM); against Salmonella typhi (Salmonella enterica) it was 25 µg/mL (≈ 75.4 µM); in the assay on Klebsiella pneumoniae it was 25 µg/mL (≈ 75.4 µM); in the assay on Escherichia coli, 25 µg/mL (≈ 75.4 µM). In the assay with Pseudomonas aeruginosa, this molecule registered an MIC99 of 25 µg/mL (≈ 75.4 µM).
For the molecule `CC1=C(c2nnc(/N=C3\C(=O)Nc4ccc([N+](=O)[O-])cc43)s2)C(c2ccccc2)NC(=O)N1` (configuration not stated), the MIC in [1] came to 62.5 µg/mL (≈ 135 µM); with Aspergillus clavatus it was 500 µg/mL (≈ 1080 µM); in the assay with Aspergillus niger it was 250 µg/mL (≈ 542 µM); against Candida albicans, 250 µg/mL (≈ 542 µM). For the same molecule, the MIC99 in the assay on Bacillus subtilis was 200 µg/mL (≈ 433 µM); against Streptococcus pyogenes it was 250 µg/mL (≈ 542 µM); in the assay on Staphylococcus aureus, 200 µg/mL (≈ 433 µM); against Salmonella typhi (Salmonella enterica) it was 200 µg/mL (≈ 433 µM); in the assay on Klebsiella pneumoniae, 200 µg/mL (≈ 433 µM); with Escherichia coli it was 62.5 µg/mL (≈ 135 µM). Further, the MIC99 in the assay on Pseudomonas aeruginosa was found to be 100 µg/mL (≈ 217 µM). Further, the inhibition of growth at 62.5 µg/mL in assay [3] was found to be 99%.
As to `CC1=C(c2nnc(/N=C3\C(=O)Nc4ccc(I)cc43)s2)C(c2ccccc2)NC(=S)N1` (configuration not stated), the MIC is 1000 µg/mL (≈ 1790 µM) in [1], over 1000 µg/mL against Aspergillus clavatus, over 1000 µg/mL against Aspergillus niger and over 1000 µg/mL in the assay with Candida albicans. Further, the MIC99 came out at 200 µg/mL (≈ 358 µM) in the assay with Bacillus subtilis; 200 µg/mL (≈ 358 µM) against Streptococcus pyogenes; 200 µg/mL (≈ 358 µM) in the assay with Staphylococcus aureus; 250 µg/mL (≈ 448 µM) in the assay with Salmonella typhi (Salmonella enterica); 200 µg/mL (≈ 358 µM) in the assay on Klebsiella pneumoniae; 250 µg/mL (≈ 448 µM) against Escherichia coli. The molecule also had an MIC99 against Pseudomonas aeruginosa of 250 µg/mL (≈ 448 µM). For the same molecule, the inhibition of growth at 1000 µg/mL in [2] stood at 98%.

Broadly, the MIC is the smallest concentration in the dilution series that meets the test's criterion for growth inhibition. A lower MIC goes with inhibition by little substance. A word on the MIC99: it is an inhibitory concentration at the 99% level, which refers to growth in some studies and to a panel of isolates in others. A lower MIC99 goes with higher susceptibility.
